# Source: PubChem (Broad Institute)
# E-sel inducer = E-selectin induction on HUVECs | activation, % at 7.58 µM | actives 0.37% (n = 260,000) | P16581 | AID 686992 | HUVEC E-selectin immunofluorescence imaging; normalized: neutral wells 0, TNF-alpha wells 100;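 active means mean E-selectin-positive cell signal at least 10% of the positive control, reached in at least 60% of replicates, without over 20% cell loss; inconclusive means no rule given, readout overlaps actives, possibly toxicity-flagged; inactive means the rest, including those meeting only one limit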
# Target sequence (P16581 whole entry, looked up): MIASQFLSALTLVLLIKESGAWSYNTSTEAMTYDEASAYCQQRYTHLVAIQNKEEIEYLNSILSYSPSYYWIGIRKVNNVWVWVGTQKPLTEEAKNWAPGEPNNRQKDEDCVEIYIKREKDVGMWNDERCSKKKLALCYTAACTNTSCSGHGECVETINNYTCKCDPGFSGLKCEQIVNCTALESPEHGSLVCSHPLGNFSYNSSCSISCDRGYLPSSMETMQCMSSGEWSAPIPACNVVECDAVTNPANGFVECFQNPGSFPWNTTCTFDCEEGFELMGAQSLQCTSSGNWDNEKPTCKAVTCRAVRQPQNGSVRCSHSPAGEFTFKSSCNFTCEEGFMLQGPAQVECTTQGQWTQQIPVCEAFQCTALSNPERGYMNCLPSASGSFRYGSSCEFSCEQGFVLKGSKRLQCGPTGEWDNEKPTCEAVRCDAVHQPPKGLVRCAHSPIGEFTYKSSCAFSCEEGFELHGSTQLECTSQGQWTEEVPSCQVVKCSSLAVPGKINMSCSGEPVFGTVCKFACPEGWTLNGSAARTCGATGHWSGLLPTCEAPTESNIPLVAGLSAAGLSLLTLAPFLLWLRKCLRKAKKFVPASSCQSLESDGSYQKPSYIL
#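 Assay system: HUVEC primary endothelial cells. Input: 3,000 HUVEC seeded per well. Doses: one compound dose added by pin transfer. Read-out basis: % PE-positive cells. Benchmarks: TNF-alpha high, DMSO low. Detection: immunofluorescence imaging. Buffer or medium: EGM-2, gelatin.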
# LGR2 inh = inhibitors of bursicon-induced Drosophila LGR2 receptor cAMP signaling. HEK293 LGR2, CRE-luciferase, bursicon-stimulated, 4 h. inhibition, % at 9.99 µM. actives 0.35% (n = 380,000). AID 720647;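 active means drop in luminescence signal, shown as inhibition above about 50% in the replicate tests, limit read from the data, passing the limit was not always enough; inconclusive means probably only some replicates passing the limit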;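 further: agonist challenge used bursicon conditioned medium at about half maximal strength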
# rRNA inh HTS = inhibits bacterial ribosomal RNA function over humanized ribosomes. E. coli WT GFP vs humanized-ribosome RFP mutants, fluorescence, 24 h; active compounds read low; DMSO median 0, no signal -100. GFP signal change (wild-type ribosome), % (no concentration beside the values). actives 1.6% (n = 350,000);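 active means significant combined selectivity score with lowered wild-type GFP, culture density cut under 30%, mutant RFP and density less affected; inactive means any of these conditions unmet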
# EWS-Fli block = blocks EWS/Fli oncoprotein-driven transcription; inhibition, % at 12.6 µM; A673 NR0B1-luciferase reporter, viability-normalised; actives 0.67% (n = 350,000);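 active means mean inhibition of at least 50% after viability correction, with every replicate also passing that limit; inconclusive means mean reaches 50% but only one of two replicates passes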;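 further: firefly luciferase signal divided by Alamar Blue viability fluorescence both relative to DMSO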
# Starred values were filed as active, the others as inactive; u = inconclusive; x = no result given. Compounds with a hit are over-represented: about 2.4% of the library has one in this group of screens.
SMILES,E-sel inducer,LGR2 inh,rRNA inh HTS,EWS-Fli block
COC(=O)C1(C)CCc2c(ccc3ccccc23)C1=O (stereo unspecified),0,-24,-4,5
CC(C)C#Cc1cnc2c(c1)C(=O)N([C@H](C)CO)C[C@H](C)[C@@H](CN(C)Cc1ccccc1)O2,-2,9,6,9
C[C@@H]1CN([C@@H](C)CO)C(=O)c2cc(NC(=O)NC3CCCCC3)ccc2O[C@H]1CN(C)C(=O)Nc1ccc2c(c1)OCO2,0,4,-5,-13
C[C@@H]1CN([C@@H](C)CO)C(=O)c2cc(NC(=O)Cn3cnnn3)ccc2O[C@H]1CN(C)Cc1ccc(Oc2ccccc2)cc1,48*,2,-1,6
Cc1ccc(Nc2nc(N)c([N+](=O)[O-])c(N3CCOCC3)n2)cc1,x,-22,x,x
CN(C)CCCNC(=S)NCC(c1ccc(Cl)cc1Cl)c1c[nH]c2ccccc12 (stereo unspecified),1,-2,-59,62*
CCCCCCN(C(=O)CCCCCN1C(=O)NC(c2ccc(-c3ccccc3)cc2)C(C(=O)OCc2ccccc2)=C1C)C(C(=O)NCCCC)c1ccc(OCC(=O)OC)c(C(=O)OC)c1 (stereo unspecified),0,6,13,6
CC(=O)Nc1ccc(CNc2ncnc3ccc(-c4c(C)noc4C)cc23)cc1,0,-20,-7,70*
Clc1ccccc1-c1nnc2sc(CCc3ccccc3)nn12,x,-3,-19*,-2
CC(=O)CSc1nc2cc3c(cc2cc1C#N)OCCO3,0,61*,29,24
CCCCCC(=O)N[C@@H](c1ccccc1)[C@@H](O)C(=O)O[C@H]1C[C@@]2(O)[C@@H](OC(=O)c3ccccc3)C3[C@](C)(C(=O)[C@H](OC(C)=O)C(=C1C)C2(C)C)[C@@H](O)C[C@H]1OC[C@@]31OC(C)=O (stereo partly specified),x,5,3,57*
COc1ccc(-c2ccc(SC)nn2)cc1,x,83*,3,58*
CCOc1ccc(OCC)c(NC(=O)CSc2nc3c(c(=O)n(C)c(=O)n3C)n2C(C)C)c1,x,13,-27*,9
COc1cccc2c1C(=O)c1c(O)c3c(c(O)c1C2=O)C[C@@](O)(C(=O)CO)C[C@@H]3O[C@H]1C[C@H](N)[C@H](O)[C@H](C)O1,58*,x,x,47
Oc1cccc(NC(=S)N=Nc2c(O)[nH]c3ccccc23)c1,x,-22,-54*,-67
O=C1C=CC2(O[C@H](c3ccccc3)[C@@H](c3ccccc3)O2)[C@H](Sc2ccccc2O)C1,0,99*,-12,68*
C[C@H]1CCCCO[C@H](CN(C)Cc2ccc(C(F)(F)F)cc2)[C@@H](C)CN([C@@H](C)CO)C(=O)c2cc(NS(=O)(=O)c3cccs3)ccc2O1,0,3,-6,3
O=C(CN1C(=O)c2ccccc2S1(=O)=O)Nc1ncc(Cl)cc1Cl,x,69*,14,58*
CCc1nnc(N/N=C/c2ccc(-c3ccc([N+](=O)[O-])cc3)o2)n1N,x,-39,-37*,-13
CC(C)(C)NC(=O)c1ccccc1NC(=O)C1CCCO1 (stereo unspecified),x,23,7,4
COc1ccc(S(=O)(=O)Nc2cccc3c2O[C@@H](CN(C)Cc2ccc(Oc4ccccc4)cc2)[C@@H](C)CN([C@H](C)CO)C3=O)cc1,1,-5,6,20
CC(=O)Nc1cccc(-c2ccnc3c2CC(C(=O)NCCc2ccccc2)O3)c1 (stereo unspecified),x,-7,-9,55*
O=C(NC(=O)c1ccccc1)Nc1ccccn1,1,89*,3,x
Cc1ccc(S(=O)(=O)N(C)C[C@H]2OCCCC[C@@H](C)Oc3ccc(NC(=O)CCC(F)(F)F)cc3C(=O)N([C@@H](C)CO)C[C@H]2C)cc1,x,5,-1,8
O=C(Nc1ccccc1)N1CCCCN2[C@H](CO)[C@@H](c3ccc(Br)cc3)[C@@H]2C1,-1,11,-10,-4
SMILES,E-sel inducer,LGR2 inh,rRNA inh HTS,EWS-Fli block
C[C@@H]1CN([C@H](C)CO)C(=O)c2cc(NC(=O)CCN3CCOCC3)ccc2O[C@@H]1CN(C)Cc1ccc(C(F)(F)F)cc1,178*,-7,2,x
C=CCn1c(CCSCc2ccccc2)n[nH]c1=S,0,1,-1,-1
C[C@H](CO)N1C[C@H](C)[C@@H](CN(C)Cc2ccc3c(c2)OCO3)Oc2cc(Br)ccc2S1(=O)=O,3,-1,-14,4
C[C@H](CO)N1C[C@H](C)[C@H](CN(C)C(=O)NC2CCCCC2)Oc2ccc(NC(=O)CCCCCC(=O)Nc3ccccc3N)cc2C1=O,0,14,-1,x
COc1ccc(C[C@@H]2CCn3cc(nn3)COCCCNC2=O)cc1,0,x,0,x
C[C@@H]1CN([C@H](C)CO)C(=O)c2cc(C#CC3CC3)cnc2O[C@H]1CN(C)Cc1ccccn1,0,18,1,2
Cn1c2ccccc2c2cc(C(=O)O)ccc21,x,20,x,x
C[C@H](CO)N1C[C@H](C)[C@H](CN(C)C(=O)NC2CCCCC2)Oc2ccc(NC(=O)NC3CCCCC3)cc2C1=O,0,3,-1,-6
C[C@H]1CN([C@@H](C)CO)C(=O)c2cc(NC(=O)CCCN(C)C)ccc2O[C@@H]1CN(C)CC1CC1,-11,-13,2,1
C[C@@H]1CN([C@H](C)CO)C(=O)Cc2cc(NC(=O)c3ccncc3)ccc2O[C@@H]1CN(C)CC1CCCCC1,0,10,-1,-5
